# Experimental data from different studies.
# Target: Death-associated protein kinase 2 (DAPK2, Homo sapiens, UniProt Q9UIK4)
Structure (SMILES),observed,technique,tested at,remaining binding [%]
O=C(c1ccc(Nc2ncc(Cl)c(-c3ccc(Cl)s3)n2)cc1)N1CCC(N2CCCC2)CC1,binding,competition with immobilised ligand,1 µM,29
C[C@H]1CCN(c2nccc(-c3cnn4ncccc34)n2)C1,binding,,1 µM,72
C=CC(=O)N1CCC(C(=O)NCC(=O)N2CCN(c3nc(-c4cnc(N)nc4C(F)F)nc(N4CCOCC4)n3)CC2)CC1,binding,competition with immobilised ligand,1 µM,95
c1cnn2ncc(-c3ccnc(N4CCC45COC5)n3)c2c1,binding,,1 µM,70
N#CC1(c2ccccn2)CCN(Cc2cc(C(=O)N3CCCC3)c(=O)n3ccccc23)CC1,cell-free assay,competition with immobilised ligand,1 µM,94
O=C(Nc1c[nH]nc1C(=O)NC1CCNCC1)c1cc(F)cc(F)c1,binding,competition with immobilised ligand,1 µM,100
CCN1CCN(Cc2ccc(C(=O)Nc3ccc(C)c(Oc4ccc5c(c4)CC(=O)N5)c3)cc2C(F)(F)F)CC1,binding,competition with immobilised ligand,1 µM,100
CN(C)c1nccc(-c2cnn3ncccc23)n1,binding,,1 µM,90
CCS(=O)(=O)c1cc2cc(C[C@](O)(CC(C)(C)c3ccc(F)cc3C(N)=O)C(F)(F)F)[nH]c2cn1,cell-free assay,competition with immobilised ligand,1 µM,90
COc1cnc(Nc2cccc(S(N)(=O)=O)c2)nc1N1CCN(c2ccccc2)CC1,binding,competition with immobilised ligand,1 µM,78
CN(C)c1nccc(-c2cnc3ncccn23)n1,binding,,1 µM,89
FC(F)(F)Oc1cccc(-c2cnc3ccc(-c4ccncc4)nn23)c1,cell-free assay,competition with immobilised ligand,5 µM,66
CC(=O)C1=C(C)N(c2cccc(C(F)(F)F)c2)C(=O)N[C@@H]1c1ccc(C#N)nc1,cell-free assay,competition with immobilised ligand,1 µM,79.2
Nc1ncc2c(n1)-c1c([nH]c3ccc(C#CC4CC4)cc13)CCCC2,binding,competition with immobilised ligand,1 µM,100
N[C@@H]1CCN(c2nccc(-c3cnn4ncccc34)n2)C1,binding,,1 µM,100
Cn1nc(C(F)(F)F)cc1-c1cnc(N2CCc3cc(S(=O)(=O)Nc4c(F)cc(Cl)cc4F)cc(N4CCCC4=O)c32)nc1,cell-free assay,competition with immobilised ligand,1 µM,94
O=C(NCCCN1CCOCC1)c1ccc(Nc2ncc(Cl)c(-c3ccc(Cl)s3)n2)cc1,binding,competition with immobilised ligand,1 µM,38
F[C@@H]1CCN(c2nccc(-c3cnn4ncccc34)n2)C1,binding,,1 µM,100
CN(c1ccnc(CNc2nc(Nc3ccc4c(c3)CC(=O)N4)ncc2C(F)(F)F)n1)S(C)(=O)=O,cell-free assay,competition with immobilised ligand,1 µM,58
Cc1cnn2ncc(-c3ccnc(N(C)C)n3)c2c1,binding,,1 µM,87
Cc1cc(-n2nc(Cc3cc(F)cc(C(F)(F)F)c3)nc2C)ccc1C(N)=O,cell-free assay,competition with immobilised ligand,1 µM,95
O=C(c1ccc(Nc2nccc(-c3cc4ccccc4s3)n2)cc1)N1CCC(N2CCCC2)CC1,binding,competition with immobilised ligand,1 µM,19
